Assay results of several laboratories.
Lines come from different studies, so protocols differ.
ABL1 T315I: Tyrosine-protein kinase ABL1 (ABL1, Homo sapiens, UniProt P00519, T315I)
ABL1 T315I phosphorylated: Tyrosine-protein kinase ABL1, phosphorylated (ABL1, Homo sapiens, UniProt P00519, T315I)
ABL1 F317I non-phosphorylated: Tyrosine-protein kinase ABL1, non-phosphorylated (ABL1, Homo sapiens, UniProt P00519, F317I)
ABL1 Q252H: Tyrosine-protein kinase ABL1 (ABL1, Homo sapiens, UniProt P00519, Q252H)
ABL1 T315I non-phosphorylated: Tyrosine-protein kinase ABL1, non-phosphorylated (ABL1, Homo sapiens, UniProt P00519, T315I)
ABL1 phosphorylated: Tyrosine-protein kinase ABL1, phosphorylated (ABL1, Homo sapiens, UniProt P00519)
ABL1 Q252H non-phosphorylated: Tyrosine-protein kinase ABL1, non-phosphorylated (ABL1, Homo sapiens, UniProt P00519, Q252H)
ABL1 F317L phosphorylated: Tyrosine-protein kinase ABL1, phosphorylated (ABL1, Homo sapiens, UniProt P00519, F317L)
ABL1 non-phosphorylated: Tyrosine-protein kinase ABL1, non-phosphorylated (ABL1, Homo sapiens, UniProt P00519)
ABL1 Q252H phosphorylated: Tyrosine-protein kinase ABL1, phosphorylated (ABL1, Homo sapiens, UniProt P00519, Q252H)

Compound | target | effect on | technique | concentration | remaining binding [%]
CN(c1nccc(-c2cnn3ncccc23)n1)C1CC1 | ABL1 T315I | binding |  | 1 µM | 100
Nc1ncc2c(n1)-c1c([nH]c3ccc(C#CC4CC4)cc13)CCCC2 | ABL1 T315I phosphorylated | binding | competition with immobilised ligand | 1 µM | 97
Cc1cc(NC(=O)c2cccc(S(F)(F)(F)(F)F)c2)cc(-n2ccn3nc(-c4cccnc4)cc23)c1 | ABL1 F317I non-phosphorylated | binding | competition with immobilised ligand | 1 µM | 100
F[C@@H]1CCN(c2nccc(-c3cnn4ncccc34)n2)C1 | ABL1 Q252H | binding |  | 1 µM | 93
O=C(Nc1c[nH]nc1C(=O)NC1CCNCC1)c1cc(F)cc(F)c1 | ABL1 T315I non-phosphorylated | binding | competition with immobilised ligand | 1 µM | 100
C[C@@H]1CN(c2cc(-c3n[nH]c4ccc(OC5(C)CC5)cc34)ncn2)C[C@H](C)O1 | ABL1 phosphorylated | cell-free assay | competition with immobilised ligand | 0.1 µM | 67
N[C@@H]1CCN(c2nccc(-c3cnn4ncccc34)n2)C1 | Tyrosine-protein kinase ABL1 (ABL1, Homo sapiens, UniProt P00519, Y253F) | binding |  | 1 µM | 62
CN1CCN(c2ccc(Nc3nccc(-c4ccccc4)n3)cc2C(F)(F)F)CC1 | Tyrosine-protein kinase ABL1 (ABL1, Homo sapiens, UniProt P00519, F317I) | binding |  | 10 µM | 100
CCN1CCN(Cc2ccc(C(=O)Nc3ccc(C)c(Oc4ccc5c(c4)CC(=O)N5)c3)cc2C(F)(F)F)CC1 | ABL1 T315I phosphorylated | binding | competition with immobilised ligand | 1 µM | 88
Cc1c(C(=O)O)cc(-c2ccc(C3CCNCC3)cc2)c2ccc(-c3ccc(C(F)(F)F)cc3)cc12 | Tyrosine-protein kinase ABL1, phosphorylated (ABL1, Homo sapiens, UniProt P00519, F317I) | binding |  | 1 µM | 100
Cc1cnc(Nc2ccc(C(=O)N3CCC(N4CCCC4)CC3)cc2)nc1-c1cc2ccccc2s1 | ABL1 Q252H non-phosphorylated | binding | competition with immobilised ligand | 1 µM | 1.1
CN(C(=O)c1ccccc1)c1cc(N(C)c2ccc3c(c2)CCc2ccc(C(=O)NCCN4CCOCC4)cc2C3=O)ccc1F | ABL1 F317L phosphorylated | cell-free assay | competition with immobilised ligand | 1 µM | 68
CC1CCCN1c1nccc(-c2cnn3ncccc23)n1 (stereo not shown) | ABL1 Q252H | binding |  | 1 µM | 97
O=c1nc(-c2ccccn2)sc2ccccc12 | ABL1 non-phosphorylated | binding | competition with immobilised ligand | 1 µM | 93
O=C(c1ccc(Nc2nccc(-c3cc4ccccc4s3)n2)cc1)N1CCC(N2CCCC2)CC1 | ABL1 F317L phosphorylated | binding | competition with immobilised ligand | 1 µM | 100
C=CC(=O)N1CCC(C(=O)NCC(=O)N2CCN(c3nc(-c4cnc(N)nc4C(F)F)nc(N4CCOCC4)n3)CC2)CC1 | ABL1 phosphorylated | binding | competition with immobilised ligand | 1 µM | 93
CN(CCCC(F)(F)F)c1nccc(-c2cnn3ncccc23)n1 | ABL1 T315I | binding |  | 1 µM | 100

Compound | target | effect on | technique | concentration | remaining binding [%]
O=C(NCC1CCOCC1)c1n[nH]cc1NC(=O)c1c(F)cccc1F | Tyrosine-protein kinase ABL1, phosphorylated (ABL1, Homo sapiens, UniProt P00519, M351T) | binding | competition with immobilised ligand | 1 µM | 91
O=C(c1ccc(Nc2ncc(Cl)c(-c3cc4ccccc4s3)n2)cc1)N1CCC(N2CCCC2)CC1 | Tyrosine-protein kinase ABL1, phosphorylated (ABL1, Homo sapiens, UniProt P00519, H396P) | binding | competition with immobilised ligand | 1 µM | 13
O=C(NCc1ncc(C(F)(F)F)cc1Cl)c1ccc2c(c1)C1(CCS(=O)(=O)CC1)[C@H](C1CC1)N2S(=O)(=O)c1ccc(F)cc1 | ABL1 phosphorylated | cell-free assay | competition with immobilised ligand | 1 µM | 71
O=C(NCCCN1CCOCC1)c1ccc(Nc2ncc(Cl)c(-c3ccc(Cl)s3)n2)cc1 | ABL1 non-phosphorylated | binding | competition with immobilised ligand | 1 µM | 26
C[C@H]1CCN(c2nccc(-c3cnn4ncccc34)n2)C1 | Tyrosine-protein kinase ABL1 (ABL1, Homo sapiens, UniProt P00519, F317L) | binding |  | 1 µM | 82
c1cncc(-c2cccc(Nc3nccc(NC4CCCCC4)n3)c2)c1 | ABL1 Q252H phosphorylated | binding | competition with immobilised ligand | 10 µM | 24
COc1cnc(Nc2cccc(S(N)(=O)=O)c2)nc1N1CCN(c2ccccc2)C(=O)C1 | ABL1 non-phosphorylated | binding | competition with immobilised ligand | 1 µM | 77
CO[C@H]1CC[C@H](CNc2ccc(S(=O)(=O)NC(=O)c3ccc(N4CCN(CC5=C(c6ccc(Cl)cc6)CC(C)(C)CC5)CC4)cc3Oc3cnc4[nH]ccc4c3)cc2[N+](=O)[O-])CC1 | ABL1 Q252H non-phosphorylated | cell-free assay | competition with immobilised ligand | 1 µM | 81
C[C@@H](c1ccc(-n2cnc3c(N)ncnc32)cc1)N1CCc2nn(C)c(Cc3ccccc3)c2C1=O | Tyrosine-protein kinase ABL1, phosphorylated (ABL1, Homo sapiens, UniProt P00519, Y253F) | binding | competition with immobilised ligand | 0.1 µM | 47
O=C(NCCCN1CCOCC1)c1ccc(Nc2nccc(-c3cc4ccccc4s3)n2)cc1 | ABL1 T315I non-phosphorylated | binding | competition with immobilised ligand | 1 µM | 19
CNC(=O)[C@@H]1CC[C@@H](n2c(-c3ccc4cnccc4c3)nc3ccc(C(=O)NCc4cccc(C(N)=O)c4)cc32)C1 | ABL1 F317I non-phosphorylated | binding | competition with immobilised ligand | 1 µM | 100
CN(C)c1nccc(-c2cnc3ncccn23)n1 | ABL1 Q252H | binding |  | 1 µM | 72
CC(C)(C)c1ccc(-c2nc(CBr)nn2-c2cccc(O)c2)cc1 | ABL1 non-phosphorylated | cell-free assay | competition with immobilised ligand | 10 µM | 82
COc1cnc(Nc2cccc(S(N)(=O)=O)c2)nc1N1CCN(c2ccccc2)CC1 | ABL1 Q252H phosphorylated | binding | competition with immobilised ligand | 1 µM | 72
O=C(c1ccc(Nc2ncc(Cl)c(-c3ccc(Cl)s3)n2)cc1)N1CCC(N2CCCC2)CC1 | Tyrosine-protein kinase ABL1, phosphorylated (ABL1, Homo sapiens, UniProt P00519, E255K) | binding | competition with immobilised ligand | 1 µM | 4.3
CN([C@@H]1CCc2c(CC(=O)O)c3ccccc3n2C1)S(=O)(=O)c1ccc(F)cc1 | ABL1 F317L phosphorylated | cell-free assay | competition with immobilised ligand | 1 µM | 92
COc1ncc2cc3ccccc3nc2c1C#N | Tyrosine-protein kinase ABL1, non-phosphorylated (ABL1, Homo sapiens, UniProt P00519, H396P) | cell-free assay | competition with immobilised ligand | 5 µM | 100
